Data published in ChEMBL document CHEMBL1157305, “Serotonergic activity-guided phytochemical investigation of the roots of Angelica sinensis” (J Nat Prod, 2006).

What was measured:
[1] = target: T1, 5-hydroxytryptamine receptor 7 (Homo sapiens, UniProt P34969); experiment: Displacement of [3H]LSD from human recombinant 5HT7 receptor expressed in CHO cells by liquid scintillation counting; type: cell-based
How it was run: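 Membranes from confluent CHO cells stably carrying human 5-HT7, grown in Ham's F-12 with 10% FBS. Cells lysed in hypotonic Tris/MgCl2/EDTA buffer at 4 °C, and membranes washed in TEM buffer. Incubated with 5 nM [3H]LSD for 1 h at 37 °C in 75 mM Tris-HCl, 1.25 mM MgCl2, 1 mM EDTA, pH 7.4. Filtered, then counted by scintillation. Nonspecific binding defined with 250 nM 5-HT. IC50 is the concentration giving 50% inhibition of binding.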

[2] = target: T1, 5-hydroxytryptamine receptor 7; experiment: Displacement of [3H]LSD from human recombinant 5HT7 receptor expressed in CHO cells at 100 uM by liquid scintillation counting relative to control; type: cell-based
How it was run: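 Membranes from confluent human 5-HT7-transfected CHO cells were lysed in hypotonic buffer at 4 °C and homogenized in TEM buffer. Protein was measured by Lowry. Binding used [3H]LSD (5 nM) in 75 mM Tris-HCl, 1.25 mM MgCl2, 1 mM EDTA, pH 7.4, for 1 h at 37 °C. Samples were filtered on PEI-presoaked filters and counted by liquid scintillation. Nonspecific binding was defined with 250 nM 5-HT.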

T1 sequence (P34969 whole entry): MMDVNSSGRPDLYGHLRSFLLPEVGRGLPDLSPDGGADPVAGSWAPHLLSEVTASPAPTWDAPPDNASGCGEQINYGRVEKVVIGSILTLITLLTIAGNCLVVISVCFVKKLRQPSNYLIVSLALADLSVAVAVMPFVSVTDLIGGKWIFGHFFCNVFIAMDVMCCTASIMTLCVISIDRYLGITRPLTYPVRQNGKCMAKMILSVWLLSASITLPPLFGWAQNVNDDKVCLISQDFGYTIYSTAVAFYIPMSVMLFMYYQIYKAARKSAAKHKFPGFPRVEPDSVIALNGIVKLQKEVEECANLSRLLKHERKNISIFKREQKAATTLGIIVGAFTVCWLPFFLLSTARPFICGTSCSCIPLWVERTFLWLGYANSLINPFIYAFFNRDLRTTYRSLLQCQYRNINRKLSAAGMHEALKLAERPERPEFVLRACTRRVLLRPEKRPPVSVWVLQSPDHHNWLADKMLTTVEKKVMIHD

Row | Structure (SMILES) | IC50 [1] [µM] | inhibition [2] [%]
1 | C=C[C@@H](O)C#CC#C[C@@H](O)/C=C\CCCCCCC [FALCARINDIOL] | 118 | 61
2 | C/C=C(/C)C(=O)OC(C)CCC1OC(=O)c2ccccc21 (stereo not given) |  | 21
3 | COc1cc(C=O)ccc1O |  | 0
4 | C=C[C@H](O)C#CC#C[C@@H](O)C1OC1CCCCCCC (stereo not given in full) |  | 36
5 | CCC/C=C1\OC(=O)C23C=CCCCC12C1(OC(=O)c2ccccc21)C3CCC (stereo not given) |  | 24
6 | CCCCCCC/C=C\[C@H](O)C#CC#CC(=O)CCOC | > 150 | 69
7 | CCCCNS(=O)(=O)c1ccccc1 |  | 0
8 | COc1cc(/C=C/C(=O)O)ccc1O |  | 41
9 | CCC/C=C1\OC(=O)C2=CC3CCC21[C@]1(OC(=O)c2ccccc21)[C@@H]3CCC (stereo not given in full) |  | 19
10 | C=C[C@@H](O)C#CC#C[C@@H](O)/C=C\CCCCCCCCOC(C)=O | 118 | 49
11 | CCC/C=C1\OC(=O)c2ccccc21 [Z-butylidenephthalide] | 127 | 46
12 | CC/C=C\C/C=C\C/C=C\CCCCCCCC(=O)OCC(O)COC(=O)CCCCCCCC/C=C\C/C=C\C=C\CC (stereo not given) |  | 0
13 | CC[C@H](/C=C/[C@@H](C)[C@H]1CC[C@H]2[C@@H]3CC=C4C[C@@H](O)CC[C@]4(C)[C@H]3CC[C@]12C)C(C)C |  | 0
14 | CCC/C=C1\OC(=O)C2=C1CCC(O)C2OC (stereo not given) |  | 36
15 | CC(C)=CCOc1c2occc2cc2ccc(=O)oc12 |  | 57
16 | COc1cc(/C=C/C(=O)OCCc2ccc(O)cc2)ccc1O | 47.6 | 71
17 | COc1cc(/C=C/C(=O)OCC(O)C(OC)c2ccc(O)c(OC)c2)ccc1O (stereo not given) |  | 31
18 | CCC/C=C1\OC(=O)C2=C1CCC=C2 |  | 33
19 | CCCCCCC/C=C\[C@H](O)C#CC#C[C@@H](O)CC |  | 5
20 | CCC/C=C1\OC(=O)C2=C1CC[C@@H](O)[C@@H]2O |  | 0
